Test results from the M2OR odorant receptor database.

biological target: T1, OR1A1 (Homo sapiens) (UniProt Q9P1Q5); conditions: stereoisomer not certain
T1 sequence (whole entry): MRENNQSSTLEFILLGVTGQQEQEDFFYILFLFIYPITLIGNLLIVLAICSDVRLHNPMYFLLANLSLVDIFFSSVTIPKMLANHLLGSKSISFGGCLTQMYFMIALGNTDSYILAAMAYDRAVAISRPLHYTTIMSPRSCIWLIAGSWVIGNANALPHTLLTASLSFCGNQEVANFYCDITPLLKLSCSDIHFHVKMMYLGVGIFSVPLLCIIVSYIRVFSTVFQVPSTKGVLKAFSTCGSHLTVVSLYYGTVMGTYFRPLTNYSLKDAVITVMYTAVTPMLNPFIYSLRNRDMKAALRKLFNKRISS
Outline: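 Values were gathered from published papers (main text and supplementary material), with extra details requested from the original authors when needed, and checked for typos and inconsistencies. Each receptor–molecule pair is called responsive (active) if the original authors judged the measured signal statistically different from baseline, and non-responsive (inactive) otherwise. Assay methods varied by source, often transient mammalian cell-line luciferase assays. Recorded details include cell line, G-protein, co-transfected protein and tags.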

SMILES	odorant receptor agonist call
CC(C)CO	inactive
COc1cccc(OC)c1O	inactive
SCCc1ccccc1	active
CC1(C)C2CC=C(C=O)C1C2 (stereo unspecified)	inactive
COc1nccnc1C(C)C	inactive
CC(C)C12CCC(C)(CC1)O2	inactive
C=C(C)C1CC=C(C)C(OC(C)=O)C1 (stereo unspecified)	inactive
CCCC(=O)OC	inactive
CCCCC1OC(=O)CC1C (stereo unspecified)	inactive
Cc1occc(=O)c1O	inactive
CCCCCC=CCCC=O	active
O=C1CCOc2ccccc21	active
CC(=O)OCC=Cc1ccccc1	inactive
CCc1ncc(C)nc1CC	inactive
C=Cc1ccc(O)cc1	inactive
CCCCCC(=O)CC(C)=O	active
CCc1cccc(O)c1	inactive
OCCc1ccccc1	inactive

SMILES	odorant receptor agonist call
C=CCSC	inactive
CCCCC(C)=O	inactive
CCCCCC(C)O (stereo unspecified)	inactive
CCCCCO	inactive
CC(C)(S)CCOC=O	inactive
CCCSSSCCC	inactive
C=C1CCC2(C(C)C)CC12 (stereo unspecified)	inactive
CCc1ccc(O)cc1	inactive
CCCCCCCC(C)=O	active
CCCCCCCC(=O)[O-].[H+]	inactive
CC(C)=CCCC(C)CC=O (stereo unspecified)	active
CCC(=O)C(=O)CC	inactive
Cc1ccc(O)cc1	inactive
COC1=C(C)OC(C)C1=O (stereo unspecified)	inactive
CCCSSSC	inactive
CC(C)=CCCC(C)=CC#N	inactive
C1CCNC1	inactive
CN(C)C	inactive
